Measurements as given in ChEMBL document CHEMBL4043129, “Design, synthesis and bioactivities of Celecoxib analogues or derivatives” (Bioorg Med Chem, 2017).
The source made the active and inactive calls. No cut-off for these calls is given here.

Key:
[1] = Selectivity index, ratio of IC50 for COX1 in rat peritoneal macrophages to IC50 for COX2 in rat peritoneal macrophages
In short: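 Both IC50s come from gelatin-elicited rat peritoneal macrophages given 0.5% FCS RPMI-1640 for 24 h, then compound for 30 min and arachidonic acid for 30 min. COX-1 was read as 125I-6-keto-PGF1α. For COX-2, cells first had 10% FCS for 1 h, a PBS rinse and […] LPS for 8 h, and supernatant PGE2 was read. Each IC50 is the concentration halving radioactivity.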

[2] = Dissociation constant, pKa of the compound; type: physicochemical
[3] = target: T1, Prostaglandin G/H synthase 2 (Rattus norvegicus, UniProt P35355); assay: Inhibition of COX-2 in rat peritoneal macrophages assessed as reduction in PGE2 production using radiolabelled-arachidonic acid as substrate pretreated for 30 mins followed by substrate addition measured after 30 mins
T1 sequence (P35355 whole entry): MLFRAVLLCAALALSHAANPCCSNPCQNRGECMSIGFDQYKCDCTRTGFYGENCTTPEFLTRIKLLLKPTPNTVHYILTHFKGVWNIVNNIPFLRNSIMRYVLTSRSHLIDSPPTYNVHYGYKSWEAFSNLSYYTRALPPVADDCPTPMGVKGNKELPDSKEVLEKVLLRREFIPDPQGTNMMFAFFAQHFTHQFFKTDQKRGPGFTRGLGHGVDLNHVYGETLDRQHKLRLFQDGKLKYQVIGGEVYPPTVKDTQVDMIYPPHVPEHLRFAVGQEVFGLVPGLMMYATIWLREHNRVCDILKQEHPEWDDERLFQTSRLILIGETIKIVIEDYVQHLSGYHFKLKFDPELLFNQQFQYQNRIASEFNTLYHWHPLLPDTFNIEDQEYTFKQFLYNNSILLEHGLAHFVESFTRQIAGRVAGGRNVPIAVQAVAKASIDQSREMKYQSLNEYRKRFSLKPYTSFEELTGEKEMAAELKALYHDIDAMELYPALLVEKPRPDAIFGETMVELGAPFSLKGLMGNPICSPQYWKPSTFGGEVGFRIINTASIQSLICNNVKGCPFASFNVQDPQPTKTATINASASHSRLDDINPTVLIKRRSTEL

[4] = target: T2, Prostaglandin G/H synthase 1 (Rattus norvegicus, UniProt Q63921); assay: Inhibition of COX-1 in rat peritoneal macrophages assessed as reduction in [125I]-6-Keto-PGF1alpha production using arachidonic acid as substrate pretreated for 30 mins followed by substrate addition measured after 30 mins
T2 sequence (Q63921 whole entry): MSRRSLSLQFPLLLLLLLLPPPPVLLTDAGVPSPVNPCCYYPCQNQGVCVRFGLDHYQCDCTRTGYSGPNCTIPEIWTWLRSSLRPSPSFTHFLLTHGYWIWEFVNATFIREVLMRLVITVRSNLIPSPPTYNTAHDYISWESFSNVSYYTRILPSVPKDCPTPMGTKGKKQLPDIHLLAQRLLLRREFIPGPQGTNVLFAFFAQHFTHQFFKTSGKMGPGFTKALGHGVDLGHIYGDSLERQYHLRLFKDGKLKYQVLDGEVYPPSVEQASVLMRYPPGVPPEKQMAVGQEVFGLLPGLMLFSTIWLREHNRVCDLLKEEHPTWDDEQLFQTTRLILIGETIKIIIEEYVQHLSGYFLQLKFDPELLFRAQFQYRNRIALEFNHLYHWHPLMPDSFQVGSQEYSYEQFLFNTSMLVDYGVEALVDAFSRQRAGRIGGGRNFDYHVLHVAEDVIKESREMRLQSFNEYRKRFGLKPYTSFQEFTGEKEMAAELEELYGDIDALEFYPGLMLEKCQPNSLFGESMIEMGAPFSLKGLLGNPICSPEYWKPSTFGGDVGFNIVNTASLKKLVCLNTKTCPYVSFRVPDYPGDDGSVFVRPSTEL
In short: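 Rat peritoneal macrophages were elicited with 5 mL 0.5% gelatin i.p. and harvested after 5 h. Cells were washed, seeded at 1.0 × 10^6/mL and adhered 24 h at 37 °C, 5% CO2, then kept 24 h in 0.5% FCS RPMI-1640. Compounds at several concentrations were added for 30 min, then arachidonic acid for 30 min. 125I-6-keto-PGF1α was read by kit, and IC50 was taken as the concentration halving radioactivity.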

[5] = Lipid/water partition coefficient, log P of the compound; type: physicochemical
Rattus norvegicus [6] = assay: In-vivo inhibition of COX2 in rat at 20 mg/kg measured after 60 mins; type: functional; settings: 1 h
Rattus norvegicus [7] = assay: In-vivo inhibition of COX2 in rat at 20 mg/kg measured after 20 mins; type: functional
Rattus norvegicus [8] = assay: In-vivo inhibition of COX2 in rat at 20 mg/kg measured after 90 mins; type: functional; settings: 1.5 h
Rattus norvegicus [9] = assay: In-vivo inhibition of COX2 in rat at 20 mg/kg measured after 40 mins; type: functional
Rattus norvegicus [10] = assay: In-vivo inhibition of COX2 in rat at 20 mg/kg measured after 120 mins; type: functional; settings: 2 h
Rattus norvegicus [11] = assay: Anti-inflammatory activity in rat assessed as reduction in PGE2 release at 20 mg/kg measured after 2 hrs; type: functional, organism-based

| Compound | pKa [2] | IC50 [3] [µM] | IC50 [4] [µM] | logP [5] | Ratio IC50 [1] | inhibition in vivo at 20 mg/kg (Rattus norvegicus [6]) [%] | inhibition in vivo at 20 mg/kg (Rattus norvegicus [7]) [%] | inhibition in vivo at 20 mg/kg (Rattus norvegicus [8]) [%] | inhibition in vivo at 20 mg/kg (Rattus norvegicus [9]) [%] | inhibition in vivo at 20 mg/kg (Rattus norvegicus [10]) [%] | Activity (Rattus norvegicus [11]) |
| --- | --- | --- | --- | --- | --- | --- | --- | --- | --- | --- | --- |
| CN1C=CC(C2OC(C(Cl)(Cl)Cl)=CN2c2ccc(S(N)(=O)=O)cc2)C=C1 (stereo not given) | 7.63 | 13.7 | 83.1 | 2.78 | 6.1 | – | – | – | – | – | – |
| CC1=CN(c2ccc(S(N)(=O)=O)cc2)C(C2C=CN(C)C=C2)O1 (stereo not given) | 7.09 | 17.4 | 95.2 | 1.4 | 5.5 | – | – | – | – | – | – |
| CN1C=CN(C2SC(C(F)(F)F)=CN2c2ccc(S(N)(=O)=O)cc2)C=C1 (stereo not given) | 7.5 | 0.0793 | 52.4 | 2.38 | 660.3 | 86.1 | 42.5 | 97.3 | 63.1 | 98 | Active |
| CN1C=CN(C2OC(C(Cl)(Cl)Cl)=CN2c2ccc(S(N)(=O)=O)cc2)C=C1 (stereo not given) | 7.55 | 0.099 | 53.4 | 2.41 | 539.3 | 85.9 | 40.6 | 95.4 | 60.9 | 97.9 | Active |
| CC1=CN(c2ccc(S(N)(=O)=O)cc2)C(C2C=CN(C)C=C2)N1 (stereo not given) | – | – | – | – | – | – | – | – | – | – | Active |
| CN1C=CN(C2SC(C(Cl)(Cl)Cl)=CN2c2ccc(S(N)(=O)=O)cc2)C=C1 (stereo not given) | 7.76 | 11.6 | 88.6 | 3.13 | 7.7 | – | – | – | – | – | – |
| Cc1ccc(-c2cc(C(F)(F)F)nn2-c2ccc(S(N)(=O)=O)cc2)cc1 [CELECOXIB] | – | – | – | – | – | 89.1 | 45.3 | 100 | 68.4 | 100 | – |
| CN1C=CC(C2SC(C(F)(F)F)=CN2c2ccc(S(N)(=O)=O)cc2)C=C1 (stereo not given) | 7.62 | 8.08 | 80.5 | 2.77 | 10 | – | – | – | – | – | – |
| CN1C=CN(C2NC(C(F)(F)F)=CN2c2ccc(S(N)(=O)=O)cc2)C=C1 (stereo not given) | – | – | – | – | – | – | – | – | – | – | Active |

Continued, in another order:

| pKa [2] | IC50 [3] [µM] | IC50 [4] [µM] | logP [5] | Compound | Ratio IC50 [1] | inhibition in vivo at 20 mg/kg (Rattus norvegicus [6]) [%] | inhibition in vivo at 20 mg/kg (Rattus norvegicus [7]) [%] | inhibition in vivo at 20 mg/kg (Rattus norvegicus [8]) [%] | inhibition in vivo at 20 mg/kg (Rattus norvegicus [9]) [%] | inhibition in vivo at 20 mg/kg (Rattus norvegicus [10]) [%] | Activity (Rattus norvegicus [11]) |
| --- | --- | --- | --- | --- | --- | --- | --- | --- | --- | --- | --- |
| 8 | 12.7 | 98.2 | 3.5 | CN1C=CC(C2SC(C(Cl)(Cl)Cl)=CN2c2ccc(S(N)(=O)=O)cc2)C=C1 (stereo not given) | 7.7 | – | – | – | – | – | – |
| 7.18 | 1.27 | 55.6 | 1.68 | CN1C=CN(C2OC(C(F)(F)F)=CN2c2ccc(S(N)(=O)=O)cc2)C=C1 (stereo not given) | 43.8 | – | – | – | – | – | – |
| 7.2 | 16.4 | 76.9 | 1.75 | CC1=CN(c2ccc(S(N)(=O)=O)cc2)C(N2C=CN(C)C=C2)S1 (stereo not given) | 4.8 | – | – | – | – | – | – |
| 7.01 | 20.1 | 98.5 | 1.04 | CC1=CN(c2ccc(S(N)(=O)=O)cc2)C(N2C=CN(C)C=C2)O1 (stereo not given) | 4.9 | – | – | – | – | – | – |
| 7.39 | 1.53 | 56.9 | 2.12 | CC1=CN(c2ccc(S(N)(=O)=O)cc2)C(C2C=CN(C)C=C2)S1 (stereo not given) | 37.1 | – | – | – | – | – | – |
| 7.33 | 0.053 | 50.2 | 2.05 | CN1C=CC(C2OC(C(F)(F)F)=CN2c2ccc(S(N)(=O)=O)cc2)C=C1 (stereo not given) | 947.5 | 87.5 | 44.6 | 99.6 | 64.9 | 100 | Active |
